The record followed here is ChEMBL document CHEMBL2331235, “Solphenazines A-F, glycosylated phenazines from Streptomyces sp. strain DL-93” (J Nat Prod, 2013).

Active and inactive are the calls of the source.

The subject of one data set is Escherichia coli. The data set is described as follows: Antimicrobial activity against Escherichia coli ATCC 25922 by microbroth dilution assay. It counts as functional. Background: Broth dilution looks for growth in wells or tubes with falling amounts of substance.
The next data set relates to Cryptococcus neoformans. The data set can be described thus: Antimicrobial activity against Cryptococcus neoformans ATCC 66031 by microbroth dilution assay. The format is functional.
In data set [1] the test system is Streptomyces scabiei. The data set can be described thus: Antimicrobial activity against Streptomyces scabies LK 82 at 25 ug/disk after 2 days by disk diffusion assay. The format is functional. The procedure, abridged: (§1)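 S. scabies grown 5 days in liquid ISP2, diluted 1:10 in molten ISP2 agar. Paper discs carrying 25 μg compound (applied in 20 μL methanol) were set on a thin agar layer and overlaid with 10 mL of the seeded agar (double-layer method). Plates were incubated 2 days at 30 °C, and inhibition zone diameters were measured.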
For orientation: A growth-free zone around the sample is the usual read-out of agar diffusion tests.

In another data set the test system is Candida albicans. The data set is described as follows: Antimicrobial activity against Candida albicans ATCC 10231 by microbroth dilution assay. It counts as functional.
The test system of the next data set is Vero. The data set is described as follows: (§2) Cytotoxicity against African green monkey Vero cells at 150 uM after 72 hrs by MTT assay. It counts as cell-based. Conditions: chlorocebus sabaeus, vero, 72 h, 150 µM. The procedure, abridged:
(§3)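 Vero cells in MEM and HCT-116 cells in RPMI, each with 10% FBS, 1% penicillin–streptomycin and 1% Glutamax. Cells were seeded at 3.0 × 10^4 per well and left to adhere overnight. Medium was replaced, and compounds in DMSO were added to a final 150–0.1 μM. Cells were incubated 72 h at 37 °C in 4.5% CO2 (humidified), then viability was read by MTT.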
(In general: Tetrazolium assays rely on reduction of a dye to a coloured formazan, in cell work by metabolically active cells.)

Another data set has as its system HCT16. The data set is described as follows: (§4) Cytotoxicity against human […] cells after 72 hrs by MTT assay. It counts as functional, cell-based. The procedure, abridged: as §3
The next data set relates to Staphylococcus aureus. The data set can be described thus: Antimicrobial activity against methicillin-resistant Staphylococcus aureus ATCC 43300 by microbroth dilution assay. The format is functional.
Data set [2] relates to Streptomyces scabiei. The data set can be described thus: Antimicrobial activity against Streptomyces scabies NRRL B 2795 at 25 ug/disk after 2 days by disk diffusion assay. It counts as functional. An outline of the steps: as §1
The next data set concerns Enterococcus faecalis. The data set can be described thus: Antimicrobial activity against vancomycin-resistant Enterococcus faecalis ATCC 51299 by microbroth dilution assay. The format is functional.
For the next data set, the system named is Klebsiella pneumoniae. The data set can be described thus: Antimicrobial activity against Klebsiella pneumoniae ATCC 13883 by microbroth dilution assay. The format is functional.
In a further data set the test system is Bacillus spizizenii. The data set can be described thus: Antimicrobial activity against Bacillus subtilis ATCC 6633 by microbroth dilution assay. It counts as functional.
For another data set, the system named is Acinetobacter baumannii. The data set can be described thus: Antimicrobial activity against Acinetobacter baumannii ATCC 19606 by microbroth dilution assay. The format is functional. Conditions: ATCC 19606 = CIP 70.34 = JCM 6841.
The subject of the next data set is Pseudomonas aeruginosa. The data set is described as follows: Antimicrobial activity against Pseudomonas aeruginosa ATCC 27853 by microbroth dilution assay. It counts as functional.
Data set [3] can be described thus: as §4. The format is functional, cell-based. The procedure, abridged:
as §3

A short description of data set [4]: as §2. It counts as cell-based. The following applies: chlorocebus sabaeus, Vero cells; read-out: GI. An outline of the steps:
as §3

For orientation: MIC means the smallest concentration in the dilution series that meets the test's criterion for growth inhibition. For the compound `C[C@@H]1O[C@@H](OC(=O)c2cccc3nc4c(O[C@@H]5O[C@@H](C)[C@H](O)[C@@H](O)[C@H]5O)cccc4nc23)[C@H](O)[C@H](O)[C@H]1O` [SOPHENAZINE D], the minimal inhibitory concentration (MIC) in the data set on Escherichia coli, with Cryptococcus neoformans, against Candida albicans, against Staphylococcus aureus, in the data set on Enterococcus faecalis and against Klebsiella pneumoniae was greater than 25 µg/mL in each case. For the same compound, the minimum inhibitory concentration (MIC) with Bacillus spizizenii, against Acinetobacter baumannii and against Pseudomonas aeruginosa was greater than 25 µg/mL throughout. The result with Streptomyces scabiei [1], in the data set on HCT16 and in the data set on Streptomyces scabiei [2] was inactive. Also, the Activity entry with Vero is “Non-toxic”.
Regarding `C[C@@H]1O[C@@H](OC(=O)c2ccc(O)cc2)[C@H](O)[C@H](O)[C@H]1O`, the MIC against Escherichia coli, in the data set on Cryptococcus neoformans, in the data set on Candida albicans, with Staphylococcus aureus, with Enterococcus faecalis and against Klebsiella pneumoniae was greater than 25 µg/mL throughout. Further, the MIC in the data set with Bacillus spizizenii, against Acinetobacter baumannii and with Pseudomonas aeruginosa was greater than 25 µg/mL throughout. In addition, the outcome with Streptomyces scabiei [1] and in the data set with Streptomyces scabiei [2] was inactive.
As to `CNc1ccc(C(=O)O[C@@H]2O[C@@H](C)[C@H](O)[C@@H](O)[C@H]2O)cc1`, the minimum inhibitory concentration (MIC) in the data set with Escherichia coli, against Cryptococcus neoformans, in the data set on Candida albicans, against Staphylococcus aureus, against Enterococcus faecalis and against Klebsiella pneumoniae was greater than 25 µg/mL each time. Besides, the MIC in the data set on Bacillus spizizenii, against Acinetobacter baumannii and against Pseudomonas aeruginosa was greater than 25 µg/mL in each case. Moreover, the result in the data set on Streptomyces scabiei [1] and in the data set with Streptomyces scabiei [2] was inactive.
Turning to `C[C@@H]1O[C@@H](Oc2cccc3nc4c(C(=O)O)cccc4nc23)[C@H](O)[C@H](O)[C@H]1O` [IZUMINOSIDE A], the MIC against Escherichia coli, against Cryptococcus neoformans, with Candida albicans, with Staphylococcus aureus, with Enterococcus faecalis and against Klebsiella pneumoniae was greater than 25 µg/mL throughout. Moreover, the MIC in the data set with Bacillus spizizenii, in the data set with Acinetobacter baumannii and in the data set with Pseudomonas aeruginosa was greater than 25 µg/mL throughout. For the same compound, the result in the data set with Streptomyces scabiei [1], in the data set on HCT16 and with Streptomyces scabiei [2] was inactive. Besides, the Activity entry in the data set on Vero is “Non-toxic”.
In general, EC50 refers to the concentration that produces a half-maximal response. For the compound `C[C@@H]1O[C@@H](Oc2cccc3nc4c(O[C@@H]5O[C@@H](C)[C@H](O)[C@@H](O)[C@H]5O)cccc4nc23)[C@H](O)[C@H](O)[C@H]1O` [SOPHENAZINE F], the MIC in the data set on Escherichia coli, against Cryptococcus neoformans, in the data set with Candida albicans, in the data set on Staphylococcus aureus, in the data set with Enterococcus faecalis and in the data set with Klebsiella pneumoniae was greater than 25 µg/mL throughout. In addition, the MIC against Bacillus spizizenii, against Acinetobacter baumannii and in the data set with Pseudomonas aeruginosa was greater than 25 µg/mL in each case. The result in the data set with Streptomyces scabiei [1] and with Streptomyces scabiei [2] was inactive. For the same compound, in data set [3], the EC50 was found to be 45 µM.
`CC(=O)O[C@@H]1[C@@H](O)[C@H](C)O[C@@H](OC(=O)c2cccc3nc4c(C(=O)O[C@@H]5O[C@@H](C)[C@H](O)[C@@H](O)[C@H]5O)cccc4nc23)[C@@H]1O` [SOPHENAZINE B]: the MIC against Escherichia coli, with Cryptococcus neoformans, against Candida albicans, against Staphylococcus aureus, against Enterococcus faecalis and against Klebsiella pneumoniae was greater than 25 µg/mL throughout. Further, the MIC against Bacillus spizizenii, against Acinetobacter baumannii and against Pseudomonas aeruginosa was greater than 25 µg/mL each time. Besides, the result in the data set with Streptomyces scabiei [1] and in the data set on Streptomyces scabiei [2] was inactive. For the same compound, the inhibition at 72 h, 150 µM in data set [4] turned out to be 30%. In data set [3], this compound gave an EC50 of 52 µM.
`O=C(O)c1cccc2nc3c(C(=O)O)cccc3nc12`: the MIC in the data set on Escherichia coli, with Cryptococcus neoformans, against Candida albicans, with Staphylococcus aureus, in the data set on Enterococcus faecalis and against Klebsiella pneumoniae was greater than 25 µg/mL throughout. The MIC against Bacillus spizizenii, in the data set with Acinetobacter baumannii and in the data set on Pseudomonas aeruginosa was greater than 25 µg/mL throughout. Moreover, the outcome in the data set with Streptomyces scabiei [1], with HCT16 and in the data set on Streptomyces scabiei [2] was inactive. Moreover, in the data set with Vero, the Activity result is given as “Non-toxic”.
As for `COC(=O)c1cccc2nc3c(O[C@@H]4O[C@@H](C)[C@H](O)[C@@H](O)[C@H]4O)cccc3nc12` [SOPHENAZINE E], the MIC in the data set on Escherichia coli, against Cryptococcus neoformans, against Candida albicans, in the data set with Staphylococcus aureus, in the data set on Enterococcus faecalis and in the data set with Klebsiella pneumoniae was greater than 25 µg/mL in each case. Further, the MIC in the data set with Bacillus spizizenii, against Acinetobacter baumannii and against Pseudomonas aeruginosa was greater than 25 µg/mL each time. Moreover, the result with Streptomyces scabiei [1], in the data set with HCT16 and in the data set on Streptomyces scabiei [2] was inactive. Moreover, the Activity entry in the data set on Vero is recorded as “Non-toxic”.
As for `C[C@@H]1O[C@@H](OC(=O)c2cccc3nc4c(C(=O)O)cccc4nc23)[C@H](O)[C@H](O)[C@H]1O` [IZUMINOSIDE C], the minimum inhibitory concentration (MIC) in the data set on Escherichia coli, in the data set on Cryptococcus neoformans, against Candida albicans, in the data set on Staphylococcus aureus, against Enterococcus faecalis and with Klebsiella pneumoniae was greater than 25 µg/mL throughout. In addition, the minimal inhibitory concentration (MIC) against Bacillus spizizenii, with Acinetobacter baumannii and in the data set on Pseudomonas aeruginosa was greater than 25 µg/mL each time. In addition, the outcome in the data set on Streptomyces scabiei [1], in the data set on HCT16 and with Streptomyces scabiei [2] was inactive. The Activity result in the data set with Vero was “Non-toxic”.
Consider `CC(=O)O[C@@H]1[C@@H](O)[C@H](C)O[C@@H](OC(=O)c2cccc3nc4c(C(=O)O[C@@H]5O[C@@H](C)[C@H](O)[C@@H](OC(C)=O)[C@H]5O)cccc4nc23)[C@@H]1O` [SOPHENAZINE C], for which the MIC against Escherichia coli, in the data set with Cryptococcus neoformans, against Candida albicans, in the data set on Staphylococcus aureus, in the data set with Enterococcus faecalis and with Klebsiella pneumoniae was greater than 25 µg/mL in each case. Moreover, the MIC in the data set on Bacillus spizizenii, with Acinetobacter baumannii and in the data set on Pseudomonas aeruginosa was greater than 25 µg/mL throughout. In addition, the outcome in the data set on Streptomyces scabiei [1] and with Streptomyces scabiei [2] was inactive.
